# Published values collected from several papers.
Compound,organism,assay,test system,conditions,measurement,value
COC(=O)N[C@H](C(=O)N1CCC[C@H]1C(=O)Nc1cccc(C#CC#Cc2cccc(NC(=O)[C@@H]3CCCN3C(=O)[C@@H](NC(=O)OC)C(C)C)c2)c1)C(C)C,Hepatitis C virus,"viral replication, inhibitor, luciferase",GETYPE4A,replicon,EC50,6.11 nM
CCCCCCC/C=C/C(=O)N1C(=O)/C(=C(\O)CCCC)C(=O)C1CC(C)C (stereo not drawn),Proteus mirabilis,microbial growth,ATCC25933,,MIC,> 200 µg/mL
CC1(C)OC[C@@]2(C)[C@H]3CC[C@@H]4CN(Cc5cccs5)[C@@H](C5=CCOC5=O)C[C@H]4[C@]3(C)CC[C@H]2O1,unidentified human coronavirus,cytopathic effect,MRC5,"25 µM, 72 h",inhibition,38.4%
CCOC(=O)c1c(N)csc1-c1cn(-c2ccccc2)nc1-c1ccc(C)cc1,Acinetobacter baumannii,"microbial killing, broth dilution",,,MBC,0.25 µg/mL
Nc1nc(N)c2ncn([C@@H]3O[C@H](CO)[C@@H](F)[C@@H]3F)c2n1,Hepatitis C virus,"viral replication, inhibitor",Huh-7,replicon,EC90,> 10000 nM
CC(=O)OC[C@@]1(C)[C@H]2CC[C@@H]3CN(Cc4ccccc4)[C@@H](C4=CCOC4=O)C[C@H]3[C@]2(C)CC[C@H]1OC(C)=O,unidentified human coronavirus,cytopathic effect,MRC5,"25 µM, 72 h",inhibition,82.4%
CCOC(=O)N[C@@H](C(=O)N1CCC[C@@H]1C(=O)Nc1ccc(C#CC#Cc2ccc(NC(=O)[C@H]3CCCN3C(=O)[C@H](NC(=O)OCC)C(C)C)cc2)cc1)C(C)C,Hepatitis C virus,"viral replication, inhibitor, luciferase","Huh-5-2, GETYPE1B","72 h, replicon",EC50,> 10000 nM
C[C@@]1(O)[C@H](O)[C@@H](CO)O[C@H]1n1ccc(N)nc1=O,Hepatitis C virus,"viral replication, inhibitor",Huh-7,replicon,EC50,1800 nM
COC(=O)N[C@H](C(=O)N1CCC[C@H]1c1ncc(-c2ccc(-c3ccc(-c4cnc([C@@H]5CCCN5C(=O)[C@@H](NC(=O)OC)C(C)C)[nH]4)cc3)cc2)[nH]1)C(C)C,Hepatitis C virus,"viral replication, inhibitor","HEK-293T, GETYPE2A",replicon,EC50,0.0035 nM
C=C1CC[C@@H]2[C@](C)(CO)[C@H](O)CC[C@@]2(C)[C@@H]1C/C=C1/C(=O)OC[C@H]1O,unidentified human coronavirus,cytopathic effect,MRC5,"25 µM, 72 h",inhibition,58.4%
CCOC(=O)N[C@H](CC(C)C)C(=O)N1CCC[C@H]1C(=O)Nc1cccc(C#CC#Cc2cccc(NC(=O)[C@@H]3CCCN3C(=O)[C@@H](CC(C)C)NC(=O)OCC)c2)c1,Hepatitis C virus,"viral replication, inhibitor, luciferase",GETYPE3A,replicon,EC50,> 10000 nM
CC1(C)OC[C@@]2(C)[C@H]3CC[C@@H]4CN(Cc5ccco5)[C@@H](C5=CCOC5=O)C[C@H]4[C@]3(C)CC[C@H]2O1,unidentified human coronavirus,cytopathic effect,MRC5,"25 µM, 72 h",inhibition,17.5%
O=[N+]([O-])c1ccc(O)c2ncccc12,Acinetobacter baumannii,microbial growth,19606,,IC50,560 nM
C[C@@]12COCO[C@@H]1CC[C@]1(C)[C@@H]2CC[C@@H]2CN(Cc3ccc(F)cc3)[C@@H](C3=CCOC3=O)C[C@H]21,unidentified human coronavirus,cytopathic effect,MRC5,"25 µM, 72 h",inhibition,32%
CCOC(=O)N[C@@H](CC(C)C)C(=O)N1CCC[C@H]1C(=O)Nc1ccc(C#CC#Cc2ccc(NC(=O)[C@@H]3CCCN3C(=O)[C@H](CC(C)C)NC(=O)OCC)cc2)cc1,Hepatitis C virus,"viral replication, inhibitor, luciferase","Huh-5-2, GETYPE1B","72 h, replicon",EC50,3210 nM
